Measured values as given in ChEMBL document CHEMBL3817737, “Structure-Based Identification of Novel Ligands Targeting Multiple Sites within a Chemokine-G-Protein-Coupled-Receptor Interface” (J Med Chem, 2016).

Experiments:
[1] = target: T1, Stromal cell-derived factor 1 (Homo sapiens, UniProt P48061); test: Binding affinity to His6-SUMO fusion tagged wild type human [U-15N]CXCL12 expressed in Escherichia coli assessed as induction of chemical shift perturbations to residues at I4/I6 binding site by 2D 1H-15N HMQC NMR spectroscopy
T1 sequence (P48061 whole entry, the tested form may be a part): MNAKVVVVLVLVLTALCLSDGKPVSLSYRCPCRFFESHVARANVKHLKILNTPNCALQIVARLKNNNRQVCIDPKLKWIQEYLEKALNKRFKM
Procedure, shortened: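 [U-15N]-CXCL12 WT was made as a His6SUMO fusion in E. coli (Terrific Broth, 1 mM IPTG) and taken from inclusion bodies by Ni-NTA. Combined CSP = ((5ΔδH)2+(ΔδN)2)0.5. Kd came from single-site quadratic fits of the most-perturbed residues, fitted individually and averaged (±SD).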

[2] = target: T1, Stromal cell-derived factor 1; test: Binding affinity to His6-SUMO fusion tagged wild type human [U-15N]CXCL12 expressed in Escherichia coli by 2D 1H-15N HMQC NMR spectroscopy
[3] = target: Stromal cell-derived factor 1 (Homo sapiens, UniProt P48061, A65C/L36C)
Chain of Stromal cell-derived factor 1 (Homo sapiens, UniProt P48061, A65C/L36C) (P48061 22-93 L57C/A86C limits assumed): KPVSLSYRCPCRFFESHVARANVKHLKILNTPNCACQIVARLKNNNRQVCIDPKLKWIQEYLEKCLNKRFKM

Row | Compound | Activity [1] [%] | Kd [2] | Kd [3] [µM] | Kd ([2]; read-out: Kd) [µM]
1 | Cc1ccc(NS(=O)(=O)c2ccc(OCC(=O)O)c(C)c2)cc1C | 12.5 |  |  | 
2 | CC(C)O.CCCOc1ccc(C(Nc2ccc(F)cc2)P(=O)(O)O)cc1 (stereo unspecified) |  | Dose-dependent effect | 74 | 
3 | C[C@H](NC(=O)CCn1ccc2c(Cl)cccc21)C(=O)O | 16.7 |  |  | 1700
4 | O=C(O)CC1c2ccccc2CCN1C(=O)Nc1cccc(F)c1 (stereo unspecified) | 12.5 |  |  | 
